Common to all, as to format: functional
In assay [1] the test system is Rattus norvegicus. The assay is described as follows: Inhibition of the passive cutaneous anaphylaxis (PCA) reaction in rats by intravenous administration of 0.1 mg/kg. Put shortly: (§1)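 Rats were given intradermal antiserum dilutions on the back. At 48 h, drug dissolved in the challenge solution (1 mg ovalbumin, 0.25% Evans blue, 1 mL saline) was injected iv with the antigen; sodium bicarbonate in slight molar excess was used if needed. Wheal diameters were read 30 min later and plotted against antiserum concentration, with the least-squares line extrapolated to a zero-antiserum base value. Five rats per group.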

For assay [2], the system named is Rattus norvegicus. The assay is described as follows: Inhibition of passive cutaneous anaphylaxis (PCA) reaction in rats by intraperitoneal administration of 5 mg/kg. To be noted: ip. Put shortly: (§2)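 Rats were sensitized by intradermal antiserum dilutions at several dorsal sites. After 48 h they were challenged iv with 1 mg ovalbumin in 1 mL saline containing 0.25% Evans blue. Drug was suspended in 1% gum tragacanth in saline and given ip or orally 10–15 min before challenge. Rats were killed 30 min later and the mean orthogonal wheal diameter was measured.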

In assay [3] the test system is Rattus norvegicus. The assay can be described thus: Ability to inhibit the passive cutaneous anaphylaxis (PCA) reaction in rats by peroral administration of 2 mg/kg. To be noted: route oral. Put shortly: as §2
The test system of assay [4] is Rattus norvegicus. The assay can be described thus: Inhibition of the passive cutaneous anaphylaxis (PCA) reaction in rats by intravenous administration of 0.01 mg/kg. In a few lines: as §1
Assay [5] relates to Rattus norvegicus. The assay is described as follows: Inhibition of passive cutaneous anaphylaxis (PCA) reaction in rats, peroral administration 5 mg/kg. To be noted: route oral. Put shortly:
as §2

Assay [6] relates to Rattus norvegicus. The assay can be described thus: Ability to inhibit the passive cutaneous anaphylaxis (PCA) reaction in rats by intravenous administration of 0.5 mg/kg. Put shortly:
as §1

In general, inhibition in vivo refers to the drop in the measured response relative to a control, in per cent. Lower therefore signals a weak effect. Compound `Cn1c2ccc(F)cc2c(=O)n2nc(-c3nn[nH]n3)cc12` showed an inhibition in vivo at 0.1 mg/kg in the assay with Rattus norvegicus [1] of 100%. For the same compound, the figures for the inhibition in vivo at 5 mg/kg in the assay on Rattus norvegicus [2] and with Rattus norvegicus [5] were 100% and 8%, respectively. The compound further showed an inhibition in vivo at 2 mg/kg with Rattus norvegicus [3] of 27%. This compound showed an inhibition in vivo at 0.01 mg/kg with Rattus norvegicus [4] of 10%.

For `COc1cc2c(=O)n3nc(C(=O)O)cc3n(C)c2cc1OC`, the figures for the inhibition in vivo at 5 mg/kg in the assay on Rattus norvegicus [2] and in the assay with Rattus norvegicus [5] were 100% and 6%, respectively.

Consider `O=C(Nc1nn[nH]n1)c1cc2nc3ccc(O)cc3c(O)n2n1`, for which the inhibition in vivo at 0.1 mg/kg in the assay on Rattus norvegicus [1] came to 90%. In the assay on Rattus norvegicus [2], this compound displayed an inhibition in vivo at 5 mg/kg of 100%.

Turning to `Cn1c2ccc(F)cc2c(=O)n2nc(C(=O)O)cc12`, testing at 0.5 mg/kg with Rattus norvegicus [6] gave an inhibition in vivo of 84%. The compound further displayed an inhibition in vivo at 5 mg/kg in the assay on Rattus norvegicus [2] of 83%. The compound further displayed an inhibition in vivo at 2 mg/kg with Rattus norvegicus [3] of 40%.

For `O=C(Nc1nn[nH]n1)c1cc2nc3ccccc3c(O)n2n1`, the inhibition in vivo at 5 mg/kg was determined as 100% in the assay on Rattus norvegicus [2] and 1% in the assay on Rattus norvegicus [5].

In the case of `Cc1ccc2nc3cc(C(=O)O)nn3c(O)c2c1`, the values for the inhibition in vivo at 5 mg/kg in the assay on Rattus norvegicus [2] and with Rattus norvegicus [5] were 100% and 0%, respectively.

As to `Cn1c2ccc(Cl)cc2c(=O)n2nc(-c3nn[nH]n3)cc12`, the inhibition in vivo at 0.5 mg/kg with Rattus norvegicus [6] was found to be 100%. Further, the inhibition in vivo at 5 mg/kg with Rattus norvegicus [2] came to 100%; in the assay on Rattus norvegicus [5] it was 0%. Also, the inhibition in vivo at 2 mg/kg with Rattus norvegicus [3] amounted to 39%. In the assay with Rattus norvegicus [4], the inhibition in vivo at 0.01 mg/kg was determined as 17%.

As for `CCOC(=O)c1cc2nc3ccccc3c(O)n2n1`, the inhibition in vivo at 5 mg/kg was 74% with Rattus norvegicus [2] and 0% with Rattus norvegicus [5].

Take `O=C(Nc1nn[nH]n1)c1cc2nc3ccc(Cl)cc3c(O)n2n1`: the inhibition in vivo at 5 mg/kg in the assay with Rattus norvegicus [2] came to 22%; in the assay on Rattus norvegicus [5] it was 8%.

Turning to `Cn1c2ccc(N)cc2c(=O)n2nc(C(=O)O)cc12`, the inhibition in vivo at 0.1 mg/kg with Rattus norvegicus [1] was determined as 16%. The inhibition in vivo at 5 mg/kg with Rattus norvegicus [2] is 84%; with Rattus norvegicus [5], 0%.

Turning to `O=C(O)c1cc2nc3ccc(Cl)cc3c(O)n2n1`, the inhibition in vivo at 5 mg/kg came out at 45% in the assay with Rattus norvegicus [2] and 0% in the assay with Rattus norvegicus [5].

`O=C(O)c1cc2n(Cc3ccccc3)c3ccc(Cl)cc3c(=O)n2n1` returned an inhibition in vivo at 5 mg/kg in the assay on Rattus norvegicus [5] of 7%.

In the case of `COc1cccc2nc3cc(C(=O)O)nn3c(O)c12`, the results for the inhibition in vivo at 5 mg/kg in the assay on Rattus norvegicus [2] and with Rattus norvegicus [5] were 62% and 18%, respectively.

For `COc1cc2nc3cc(C(=O)Nc4nn[nH]n4)nn3c(O)c2cc1OC`, the inhibition in vivo at 5 mg/kg in the assay on Rattus norvegicus [2] stood at 100%; in the assay on Rattus norvegicus [5] it was 0%.

As to `O=C(Nc1nn[nH]n1)c1cc2n(Cc3ccccc3)c3ccc(Cl)cc3c(=O)n2n1`, the inhibition in vivo at 5 mg/kg in the assay with Rattus norvegicus [2] turned out to be 3%; in the assay with Rattus norvegicus [5], 0%.

For `Cc1cccc2c(O)n3nc(C(=O)Nc4nn[nH]n4)cc3nc12`, the inhibition in vivo at 5 mg/kg in the assay with Rattus norvegicus [2] is 100%; with Rattus norvegicus [5], 9%.

The compound `COc1cc2nc3cc(C(=O)O)nn3c(O)c2cc1OC` displayed an inhibition in vivo at 0.1 mg/kg in the assay with Rattus norvegicus [1] of 100%. Moreover, the inhibition in vivo at 5 mg/kg is 97% with Rattus norvegicus [2] and 5% in the assay on Rattus norvegicus [5]. For the same compound, 0.01 mg/kg produced 16% inhibition in vivo with Rattus norvegicus [4].

On to `Cn1c2ccccc2c(=O)n2nc(-c3nn[nH]n3)cc12`, for which the inhibition in vivo at 0.1 mg/kg in the assay on Rattus norvegicus [1] turned out to be 0%. The inhibition in vivo at 0.5 mg/kg in the assay with Rattus norvegicus [6] was 84%. Further, the inhibition in vivo at 5 mg/kg in the assay on Rattus norvegicus [2] was 91%; in the assay with Rattus norvegicus [5], 0%. The inhibition in vivo at 2 mg/kg in the assay with Rattus norvegicus [3] was 52%.

For `O=C(O)c1cc2nc3cc(Cl)c(Cl)cc3c(O)n2n1`, the inhibition in vivo at 5 mg/kg with Rattus norvegicus [2] turned out to be 9%; in the assay with Rattus norvegicus [5], 0%.

Turning to `COc1ccc2nc3cc(C(=O)O)nn3c(O)c2c1`, the inhibition in vivo at 5 mg/kg stood at 94% in the assay with Rattus norvegicus [2] and 0% in the assay with Rattus norvegicus [5]. Moreover, at 0.01 mg/kg the inhibition in vivo with Rattus norvegicus [4] was 30%.

Regarding `COc1ccc2c(c1)c(=O)n1nc(-c3nn[nH]n3)cc1n2C`, the inhibition in vivo at 0.5 mg/kg in the assay on Rattus norvegicus [6] stood at 100%. Further, the figures for the inhibition in vivo at 5 mg/kg with Rattus norvegicus [2] and in the assay on Rattus norvegicus [5] were 100% and 0%, respectively.

As for `O=C(O)c1cc2nc3ccc(O)cc3c(O)n2n1`, the inhibition in vivo at 5 mg/kg in the assay with Rattus norvegicus [2] came to 100%; with Rattus norvegicus [5] it was 0%.

Regarding `Cc1cc2n(C)c3ccc(C(=O)O)cc3c(=O)n2n1`, in the assay on Rattus norvegicus [6], at 0.5 mg/kg the inhibition in vivo was 21%. The compound further had an inhibition in vivo at 2 mg/kg in the assay on Rattus norvegicus [3] of 9%.

In the assay on Rattus norvegicus [6], `COc1ccc2c(c1)c(=O)n1nc(C(=O)O)cc1n2C` registered an inhibition in vivo at 0.5 mg/kg of 100%. The inhibition in vivo at 5 mg/kg worked out at 81% with Rattus norvegicus [2] and 4% with Rattus norvegicus [5]. Moreover, in the assay on Rattus norvegicus [4], at 0.01 mg/kg the inhibition in vivo was 23%.

As for `CC(=O)Nc1ccc2c(c1)c(=O)n1nc(C(=O)O)cc1n2C`, at 5 mg/kg the inhibition in vivo in the assay on Rattus norvegicus [5] was 0%.

Turning to `O=C(O)c1cc2nc3ccc(F)cc3c(O)n2n1`, in the assay with Rattus norvegicus [1], the inhibition in vivo at 0.1 mg/kg stood at 62%. Besides, the inhibition in vivo at 5 mg/kg stood at 95% with Rattus norvegicus [2] and 16% in the assay with Rattus norvegicus [5]. This compound came in with an inhibition in vivo at 0.01 mg/kg in the assay on Rattus norvegicus [4] of 2%.

For the compound `COc1cccc2c(O)n3nc(C(=O)Nc4nn[nH]n4)cc3nc12`, the results for the inhibition in vivo at 5 mg/kg with Rattus norvegicus [2] and with Rattus norvegicus [5] were 100% and 14%, respectively.

In turn, `O=C(O)c1cc2nc3c(O)cccc3c(O)n2n1` displayed an inhibition in vivo at 0.1 mg/kg in the assay with Rattus norvegicus [1] of 75%. In the assay on Rattus norvegicus [2], this compound showed an inhibition in vivo at 5 mg/kg of 100%.

`COc1cccc2c(=O)n3nc(C(=O)O)cc3n(C)c12` returned an inhibition in vivo at 5 mg/kg in the assay with Rattus norvegicus [2] of 60%.

For the compound `O=C(O)c1ccc2c(O)n3nc(C(=O)O)cc3nc2c1`, the inhibition in vivo at 0.1 mg/kg in the assay with Rattus norvegicus [1] worked out at 56%. The compound also showed an inhibition in vivo at 5 mg/kg in the assay on Rattus norvegicus [2] of 74%.

As for `Oc1c2cc(Cl)ccc2nc2cc(-c3nn[nH]n3)nn12`, the inhibition in vivo at 5 mg/kg in the assay on Rattus norvegicus [2] is 25%; in the assay on Rattus norvegicus [5] it was 1%.

As for `O=C(O)c1cc2nc3cccc(C(F)(F)F)c3c(O)n2n1`, the values for the inhibition in vivo at 5 mg/kg in the assay with Rattus norvegicus [2] and with Rattus norvegicus [5] were 100% and 10%, respectively.

In turn, `CCOC(=O)c1cc2n(CC)c3ccc(Cl)cc3c(=O)n2n1` returned an inhibition in vivo at 5 mg/kg with Rattus norvegicus [2] of 100%.

Compound `CCCOc1cccc2c(=O)n3nc(C(=O)O)cc3n(CCC)c12` had an inhibition in vivo at 5 mg/kg in the assay with Rattus norvegicus [2] of 72%.

For `Cn1c2ccc(NC(=O)c3ccccc3)cc2c(=O)n2nc(C(=O)O)cc12`, the inhibition in vivo at 5 mg/kg with Rattus norvegicus [2] was determined as 54%; with Rattus norvegicus [5], 1%.

As for `Oc1c2ccccc2nc2cc(-c3nn[nH]n3)nn12`, the inhibition in vivo at 5 mg/kg with Rattus norvegicus [2] came out at 26%; in the assay on Rattus norvegicus [5], 0%.

In the assay with Rattus norvegicus [2], `CSc1ccc2nc3cc(C(=O)Nc4nn[nH]n4)nn3c(O)c2c1` returned an inhibition in vivo at 5 mg/kg of 90%.

Regarding `COc1cccc2nc3cc(C(=O)Nc4nn[nH]n4)nn3c(O)c12`, the inhibition in vivo at 5 mg/kg in the assay with Rattus norvegicus [2] was 100%; in the assay on Rattus norvegicus [5] it was 18%.

As to `Nc1ccc2nc3cc(C(=O)O)nn3c(O)c2c1`, the results for the inhibition in vivo at 5 mg/kg in the assay with Rattus norvegicus [2] and in the assay with Rattus norvegicus [5] were 38% and 16%, respectively.

For the compound `COc1cccc2c(O)n3nc(-c4nn[nH]n4)cc3nc12`, the values for the inhibition in vivo at 5 mg/kg in the assay with Rattus norvegicus [2] and with Rattus norvegicus [5] were 27% and 3%, respectively.

As to `O=C(O)c1ccc2nc3cc(C(=O)O)nn3c(O)c2c1`, the figures for the inhibition in vivo at 5 mg/kg in the assay with Rattus norvegicus [2] and in the assay on Rattus norvegicus [5] were 21% and 7%, respectively.

As to `Cc1cccc2c(O)n3nc(C(=O)O)cc3nc12`, the inhibition in vivo at 5 mg/kg with Rattus norvegicus [2] turned out to be 58%; with Rattus norvegicus [5] it was 0%.

In the assay with Rattus norvegicus [1], `CCn1c2ccc(Cl)cc2c(=O)n2nc(C(=O)O)cc12` came in with an inhibition in vivo at 0.1 mg/kg of 16%.

In the assay on Rattus norvegicus [6], `Cc1ccc2c(c1)c(=O)n1nc(C(=O)O)cc1n2C` registered an inhibition in vivo at 0.5 mg/kg of 55%. The compound further came in with an inhibition in vivo at 2 mg/kg with Rattus norvegicus [3] of 25%.

The values are drawn from ChEMBL document CHEMBL1121643, “Pyrazolo[5,1-b]quinazolin-9-ones: a new series of antiallergic agents” (1981).
